ChEMBL document CHEMBL5046294, “Rational Design, Chemical Syntheses, and Biological Evaluations of Peripherally Selective Mu Opioid Receptor Ligands as Potential Opioid Induced Constipation Treatment” (J Med Chem, 2022)
Calls of active or inactive are those of the source.

How the values were obtained:
Mu-type opioid receptor [1] = target: T1, Mu-type opioid receptor (Mus musculus, UniProt P42866); assay: Binding affinity to mouse mu opioid receptor expressed in CHO cells in presence of naltrexone incubated for 1.5 hrs by competitive radioligand binding assay; type: cell-based
Procedure, shortened: (§1)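 Competition binding. Membranes (30 μg protein) from CHO cells with mouse MOR or KOR, or human DOR. Incubated with radioligand and varying test concentrations in TME buffer, pH 7.4, 1.5 h at 30 °C. Filtration harvest. Nonspecific binding defined with 5 μM naltrexone (MOR), U50,488 (KOR) or SNC80 (DOR). IC₅₀ by nonlinear regression, converted to Ki by Cheng-Prusoff. Selectivity ratios taken from these Ki values. At least three independent experiments.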

[2] = Selectivity index, ratio of Ki for binding affinity to human delta opioid receptor to Ki for binding affinity to mouse mu opioid receptor; procedure, shortened: as §1
Mus musculus [3] = assay: Antinociceptive activity against Swiss Webster mouse assessed as tail withdrawal latency from warm water by measuring maximum possible effect at 10 mg/kg, sc measured after 20 mins by warm water tail immersion assay; type: functional
Procedure, shortened: (§2)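 Male Swiss Webster mice, 5–8 weeks, 25–35 g, 6 per group. Tail immersed (distal third) in water at 56 ± 0.1 °C. Mice included only with baseline latency 2–4 s. Compound 10 mg/kg s.c.; in the challenge arm it was given 5 min before morphine 10 mg/kg s.c. Latency read 20 min after injection, 10-s cutoff. %MPE = (test − control)/(10 − control) × 100. Dunnett-corrected one-way ANOVA.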

[4] = target: Delta-type opioid receptor (Homo sapiens, UniProt P41143); assay: Binding affinity to human delta opioid receptor in presence of SNC80 incubated for 1.5 hrs by competitive radioligand binding assay; procedure, shortened: as §1
Mu-type opioid receptor [5] = target: T1, Mu-type opioid receptor; assay: Antagonist activity at mouse mu opioid receptor expressed in CHO cell membrane assessed as reduction in DAMGO-induced […]-GTPgammaS binding incubated for 1.5 hrs by liquid scintillation counting method; type: functional, cell membranes
[6] = target: Mu-type opioid receptor (Mus musculus) (UniProt P42866); assay: Antagonist activity at mouse mu opioid receptor expressed in CHO cell membrane assessed as reduction in DAMGO-induced […]-GTPgammaS binding by measuring maximal efficacy incubated for 1.5 hrs by liquid scintillation counting method relative to control; type: functional, cell membranes
Procedure, shortened: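 [³⁵S]GTPγS binding. Membranes (10 μg protein) from CHO cells expressing MOR, KOR or DOR. Buffer TME (50 mM Tris, 3 mM MgCl₂, 0.2 mM EGTA, pH 7.4) with 100 mM NaCl, 20 μM GDP and 0.1 nM [³⁵S]GTPγS. Test compound at varying concentrations. Incubation 1.5 h at 30 °C. Nonspecific binding with 20 μM unlabeled GTPγS. Reference full agonist at 3 μM: DAMGO (MOR), U50488H (KOR), SNC80 (DOR). Filtration, then scintillation counting. Duplicates, at least three repeats.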

[7] = target: Kappa-type opioid receptor (Mus musculus, UniProt P33534); assay: Binding affinity to mouse kappa opioid receptor expressed in CHO cells in presence of U50488 incubated for 1.5 hrs by competitive radioligand binding assay; type: cell-based; procedure, shortened: as §1
Mus musculus [8] = species: Mus musculus; assay: Selectivity index, ratio of Ki for binding affinity to mouse kappa opioid receptor to Ki for binding affinity to mouse mu opioid receptor; procedure, shortened: as §1
Mus musculus [9] = assay: Antinociceptive activity against sc dosed Swiss Webster mouse model assessed as effect on morphine induced antinociception by measuring tail withdrawal latency from warm water incubated for 5 mins followed by morphine addition measured after 20 mins by warm water tail immersion assay; type: functional; settings: time 25.0 min; procedure, shortened: as §2
Mus musculus [10] = assay: Reversal of morphine induced constipation in Swiss Webster mouse at 10 mg/kg, po for 5 mins followed by morphine addition measured after 20 mins by carmine red dye assay relative to control; type: functional; settings: time 25 min
Procedure, shortened: (§3)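 Male Swiss Webster mice, 5–6 per group, housed singly. Compound or vehicle given s.c. or by oral gavage 5 min before morphine (10 or 5 mg/kg) or vehicle. 20 min after morphine, 0.2 mL of 6% carmine red in 0.5% CMC given orally (time 0). Time to first red pellet recorded, 6-h cutoff. Dunnett-corrected one-way ANOVA.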

Mus musculus [11] = assay: Gastroprokinetic activity in Swiss Webster mouse assessed as stimulation of gastrointestinal motility by measuring time required to defecation of red fecal pellet at 10 mg/kg, po incubated for 5 mins followed by morphine addition at 10 mg/kg and measured after 20 mins by carmine red dye assay; type: functional; settings: time 25 min; procedure, shortened: as §3
Mus musculus [12] = assay: Gastroprokinetic activity in Swiss Webster mouse assessed as stimulation of gastrointestinal motility by measuring time required to defecation of red fecal pellet at 10 mg/kg, sc incubated for 5 mins followed by morphine addition at 10 mg/kg and measured after 20 mins by carmine red dye assay; type: functional; settings: time 25 min; procedure, shortened: as §3

Compound | Ki (Mu-type opioid receptor [1]) [nM] | Ratio Ki [2] | Activity (Mus musculus [3]) | Ki [4] [nM] | EC50 (Mu-type opioid receptor [5]) [nM] | Emax [6] [%] | Ki [7] [nM] | Ratio Ki (Mus musculus [8]) | Activity (Mus musculus [9]) | Activity (Mus musculus [10]) [%] | Time (Mus musculus [11]) [min] | Time (Mus musculus [12]) [min] | MPE (Mus musculus [3]) [%]
O=C(N[C@H]1CC[C@@]2(O)[C@H]3Cc4ccc(O)c5c4[C@@]2(CCN3CC2CC2)[C@H]1O5)c1cn[nH]c1 | 0.59 | 64 | inactive | 37.5 | 1.24 | 23.1 | 4.7 | 8 | inactive | – | – | – | –
O=C(CCc1cc[nH]n1)N[C@H]1CC[C@@]2(O)[C@H]3Cc4ccc(O)c5c4[C@@]2(CCN3CC2CC2)[C@H]1O5 | 0.5 | 433 | inactive | 217 | 4.22 | 22.2 | 2.75 | 6 | inactive | – | – | – | –
O=C(Cc1cnc[nH]1)N[C@@H]1CC[C@@]2(O)[C@H]3Cc4ccc(O)c5c4[C@@]2(CCN3CC2CC2)[C@H]1O5 | 0.82 | 91 | inactive | 74.5 | 4.64 | 20.9 | 4.82 | 6 | inactive | – | – | – | –
O=C(Cc1ncc[nH]1)N[C@@H]1CC[C@@]2(O)[C@H]3Cc4ccc(O)c5c4[C@@]2(CCN3CC2CC2)[C@H]1O5 | 0.48 | 188 | inactive | 89.8 | 2.07 | 23.5 | 5.17 | 11 | inactive | – | – | – | –
O=C(Cc1cnc[nH]1)N[C@H]1CC[C@@]2(O)[C@H]3Cc4ccc(O)c5c4[C@@]2(CCN3CC2CC2)[C@H]1O5 | 1.34 | 59 | inactive | 79.4 | 3.61 | 21 | 3.57 | 3 | inactive | – | – | – | –
O=C(CCc1ncc[nH]1)N[C@@H]1CC[C@@]2(O)[C@H]3Cc4ccc(O)c5c4[C@@]2(CCN3CC2CC2)[C@H]1O5 | 0.57 | 99 | inactive | 55.8 | 1.24 | 17.7 | 0.57 | 1 | inactive | – | – | – | –
O=C(N[C@@H]1CC[C@@]2(O)[C@H]3Cc4ccc(O)c5c4[C@@]2(CCN3CC2CC2)[C@H]1O5)c1cc[nH]n1 | 0.28 | 52 | inactive | 14.5 | 1.83 | 10.9 | 0.95 | 3 | inactive | – | – | – | –
O=C(CCc1ncc[nH]1)N[C@H]1CC[C@@]2(O)[C@H]3Cc4ccc(O)c5c4[C@@]2(CCN3CC2CC2)[C@H]1O5 | 0.69 | 6 | inactive | 3.94 | 4.26 | 21.7 | 0.79 | 1 | inactive | – | – | – | –
O=C(N[C@H]1CC[C@@]2(O)[C@H]3Cc4ccc(O)c5c4[C@@]2(CCN3CC2CC2)[C@H]1O5)c1cnc[nH]1 | 1.11 | 29 | inactive | 32.5 | 4.42 | 20.7 | 2.76 | 2 | inactive | – | – | – | –
O=C(CCc1cc[nH]n1)N[C@@H]1CC[C@@]2(O)[C@H]3Cc4ccc(O)c5c4[C@@]2(CCN3CC2CC2)[C@H]1O5 | 0.21 | 202 | inactive | 42.2 | 2.76 | 13.2 | 2 | 10 | inactive | – | – | – | –
O=C(Cc1cn[nH]c1)N[C@@H]1CC[C@@]2(O)[C@H]3Cc4ccc(O)c5c4[C@@]2(CCN3CC2CC2)[C@H]1O5 | 0.17 | 390 | inactive | 66.6 | – | 22.2 | 13.9 | 82 | inactive | 40 | 69 | 174 | –
O=C(CCc1cnc[nH]1)N[C@@H]1CC[C@@]2(O)[C@H]3Cc4ccc(O)c5c4[C@@]2(CCN3CC2CC2)[C@H]1O5 | 0.6 | 60 | inactive | 35.5 | 3.19 | 15.7 | 1.8 | 3 | inactive | – | – | – | –
O=C(N[C@H]1CC[C@@]2(O)[C@H]3Cc4ccc(O)c5c4[C@@]2(CCN3CC2CC2)[C@H]1O5)c1cc[nH]n1 | 0.61 | 35 | inactive | 21.2 | 2.33 | 19.6 | 1.05 | 2 | inactive | – | – | – | –
O=C(N[C@@H]1CC[C@@]2(O)[C@H]3Cc4ccc(O)c5c4[C@@]2(CCN3CC2CC2)[C@H]1O5)c1cn[nH]c1 | 0.65 | 72 | inactive | 46.8 | 1.77 | 16.3 | 2.51 | 4 | inactive | – | – | – | –
O=C(CCc1cnc[nH]1)N[C@H]1CC[C@@]2(O)[C@H]3Cc4ccc(O)c5c4[C@@]2(CCN3CC2CC2)[C@H]1O5 | 0.2 | 106 | inactive | 21.5 | 9.47 | 25.4 | 1.21 | 6 | inactive | – | – | – | –
O=C(Cc1cn[nH]c1)N[C@H]1CC[C@@]2(O)[C@H]3Cc4ccc(O)c5c4[C@@]2(CCN3CC2CC2)[C@H]1O5 | 0.88 | 3920 | inactive | 3440 | 8.17 | 28.4 | 104 | 118 | inactive | 39 | 70 | 172 | –
O=C(CCc1cn[nH]c1)N[C@@H]1CC[C@@]2(O)[C@H]3Cc4ccc(O)c5c4[C@@]2(CCN3CC2CC2)[C@H]1O5 | 0.3 | 322 | inactive | 97.8 | 4.28 | 10.7 | 12.3 | 40 | inactive | – | – | – | –
O=C(Cc1ncc[nH]1)N[C@H]1CC[C@@]2(O)[C@H]3Cc4ccc(O)c5c4[C@@]2(CCN3CC2CC2)[C@H]1O5 | 0.83 | 21 | – | 17.7 | 1.81 | 19.2 | 3.45 | 4 | – | – | – | – | 36.9
O=C(CCc1cn[nH]c1)N[C@H]1CC[C@@]2(O)[C@H]3Cc4ccc(O)c5c4[C@@]2(CCN3CC2CC2)[C@H]1O5 | 1.09 | 83 | inactive | 91.2 | 12.3 | 14.2 | 39.5 | 36 | inactive | – | – | – | –
O=C(Cc1cc[nH]n1)N[C@@H]1CC[C@@]2(O)[C@H]3Cc4ccc(O)c5c4[C@@]2(CCN3CC2CC2)[C@H]1O5 | 0.2 | 186 | – | 36.8 | 2.5 | 20.4 | 5.05 | 26 | inactive | – | – | – | 39.3
